This is an account of results in ChEMBL document CHEMBL4622983, “Structure-Activity Relationship Studies of α-Ketoamides as Inhibitors of the Phospholipase A and Acyltransferase Enzyme Family” (J Med Chem, 2020).

For assay [1], the target named is T1, Phospholipase A and acyltransferase 2 (Homo sapiens) (UniProt Q9NWW9).
T1 sequence (whole entry): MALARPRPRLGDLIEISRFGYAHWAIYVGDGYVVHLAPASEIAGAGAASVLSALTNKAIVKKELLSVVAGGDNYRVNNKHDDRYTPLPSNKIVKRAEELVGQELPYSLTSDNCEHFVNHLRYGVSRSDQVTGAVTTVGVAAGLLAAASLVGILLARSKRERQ
As to the kind of experiment: Inhibition of full-length C-terminal FLAG-tagged human PLAAT2 expressed in human U2OS cells assessed as reduction in absolute N-palmitoleoylethanolamine level at 10 uM incubated for 4 hrs by LC-MS/MS analysis. Format: cell-based. The method, boiled down: (§1)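 U2OS cells transfected with PLAAT2, PLAAT5 or empty vector (PEI, 1:5 plasmid/PEI). At 24 h, switched to serum-free medium with 10 μM compound (0.1% DMSO) or DMSO for 4 h at 37 °C. Pellets extracted with MTBE against deuterated internal standards. NAEs, 2-AG and free fatty acids quantified by LC–MS/MS, normalized to live cell count. Four biological replicates; one-way ANOVA.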

Assay [2] deals with T1, Phospholipase A and acyltransferase 2 (Homo sapiens). Nature of the assay: Inhibition of full-length C-terminal FLAG-tagged human PLAAT2 expressed in human U2OS cells assessed as reduction in arachidonic acid level at 10 uM incubated for 4 hrs by LC-MS/MS analysis. Format: cell-based. The method, boiled down:
as §1

In assay [3] the target is Cytosolic phospholipase A2 delta (Homo sapiens) (UniProt Q86XP0). Nature of the assay: Inhibition of human PLA2G4D expressed in HEK293T cell lysates at 10 uM preincubated for 30 mins followed by FP-TAMRA addition and measured after 20 mins by SDS-PAGE based competitive ABPP analysis. Format: cell-free. Particulars: HEK-293T. The method, boiled down:
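hPLA2G4B, C or D-overexpressing membrane lysate (1 μg/μL) preincubated with inhibitor for 30 min at rt. FP-TAMRA 500 nM added for 20 min at rt. In-gel fluorescence after SDS-PAGE, normalized to Coomassie.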

Assay [4] has as its system U2OS. Nature of the assay: Inhibition of serine hydrolase in human U2OS cytosolic fraction at 10 uM preincubated for 30 mins followed by MB064 addition and measured after 15 mins by SDS-PAGE based competitive ABPP analysis. The method, boiled down: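 U2OS cytosol or membrane lysate at 2.5 μg/μL, pretreated with inhibitor or DMSO vehicle for 30 min at rt. Probe then added for 15 min at rt: MB064 at 2 μM or FP-TAMRA at 500 nM. Samples denatured in Laemmli buffer and resolved by SDS-PAGE. In-gel fluorescence scanned at Cy3/Cy5 settings and normalized to Coomassie staining.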

Assay [5] concerns the target T2, Phospholipase A and acyltransferase 5 (Homo sapiens) (UniProt Q96KN8).
T2 sequence (whole entry): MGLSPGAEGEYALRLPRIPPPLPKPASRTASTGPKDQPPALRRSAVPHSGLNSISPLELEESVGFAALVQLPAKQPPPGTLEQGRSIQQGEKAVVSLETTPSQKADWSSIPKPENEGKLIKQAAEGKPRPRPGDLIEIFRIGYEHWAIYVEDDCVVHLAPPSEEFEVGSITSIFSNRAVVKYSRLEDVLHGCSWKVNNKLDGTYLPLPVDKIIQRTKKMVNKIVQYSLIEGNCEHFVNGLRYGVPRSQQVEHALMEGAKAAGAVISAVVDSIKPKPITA
Nature of the assay: Inhibition of full-length C-terminal FLAG-tagged human PLAAT5 expressed in human U2OS cells assessed as reduction in N-docosahexaenoylethanolamine level at 10 uM incubated for 4 hrs by LC-MS/MS analysis. Format: cell-based. The method, boiled down: as §1

The target in assay [6] is Diacylglycerol lipase-alpha (Mus musculus) (UniProt Q6WQJ1). As to the kind of experiment: Inhibition of mouse brain membrane DAGLalpha assessed as enzyme remaining activity at 10 uM preincubated for 30 mins followed by MB064 or FP-TAMRA addition and measured after 15 mins by SDS-PAGE based ABPP analysis relative to control. Format: cell membranes. The method, boiled down:
(§2)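 Mouse brain membrane proteome (2 μg/μL) preincubated with 10 μM inhibitor for 30 min at rt. Then MB064 250 nM or FP-TAMRA 500 nM for 15 min at rt. Resolved on 10% SDS-PAGE, fluorescence normalized to Coomassie. Reported as % remaining activity ± SD, n = 3.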

Assay [7] addresses T2, Phospholipase A and acyltransferase 5 (Homo sapiens). Nature of the assay: Inhibition of full-length C-terminal FLAG-tagged human PLAAT5 expressed in human U2OS cells assessed as reduction in absolute N-palmitoleoylethanolamine level at 10 uM incubated for 4 hrs by LC-MS/MS analysis. Format: cell-based. The method, boiled down: as §1
Assay [8] addresses T1, Phospholipase A and acyltransferase 2 (Homo sapiens). As to the kind of experiment: Inhibition of full-length C-terminal FLAG-tagged human PLAAT2 expressed in human U2OS cells assessed as reduction in 2-AG level at 10 uM incubated for 4 hrs by LC-MS/MS analysis. Format: cell-based. The method, boiled down: as §1
Assay [9] addresses Diacylglycerol lipase-beta (Mus musculus) (UniProt Q91WC9). Nature of the assay: Inhibition of mouse brain membrane DAGLbeta assessed as enzyme remaining activity at 10 uM preincubated for 30 mins followed by MB064 or FP-TAMRA addition and measured after 15 mins by SDS-PAGE based ABPP analysis relative to control. Format: cell membranes. The method, boiled down: as §2
Assay [10] deals with U2OS. As to the kind of experiment: Downregulation of N-docosahexaenoylethanolamine level in human U2OS cells at 10 uM after 4 hrs by LC-MS/MS analysis. Format: functional, cell-based. The method, boiled down: as §1
Assay [11] deals with U2OS. Nature of the assay: Downregulation of N-palmitoylethanolamine level in human U2OS cells at 10 uM after 4 hrs by LC-MS/MS analysis. Format: functional, cell-based. The method, boiled down:
as §1

In assay [12] the test system is U2OS. Nature of the assay: Downregulation of N-palmitoleoylethanolamine level in human U2OS cells at 10 uM after 4 hrs by LC-MS/MS analysis. Format: functional, cell-based. The method, boiled down: as §1
In assay [13] the target is Cytosolic phospholipase A2 epsilon (Homo sapiens) (UniProt Q3MJ16). Nature of the assay: Inhibition of full length human PLA2G4E assessed as enzyme remaining activity at 10 uM using FP-TAMRA as substrate preincubated for 30 mins followed by substrate addition and measured after 5 mins by SDS-PAGE based ABPP analysis relative to control. The method, boiled down:
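hPLA2G4E-overexpressing membrane lysate (1 μg/μL) preincubated with 10 μM inhibitor for 30 min at rt. FP-TAMRA 50 nM added for 5 min at rt. Resolved on 8% SDS-PAGE, fluorescence normalized to Coomassie. Reported as % remaining activity ± SD, n = 3.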

The target in assay [14] is T2, Phospholipase A and acyltransferase 5 (Homo sapiens). Nature of the assay: Inhibition of full-length C-terminal FLAG-tagged human PLAAT5 expressed in human U2OS cells assessed as reduction in absolute N-eicosapentaenoylethanolamine level at 10 uM incubated for 4 hrs by LC-MS/MS analysis. Format: cell-based. The method, boiled down: as §1
Assay [15] addresses T1, Phospholipase A and acyltransferase 2 (Homo sapiens). As to the kind of experiment: Inhibition of full-length C-terminal FLAG-tagged human PLAAT2 expressed in human U2OS cells assessed as reduction in absolute N-linoleoylethanolamine level at 10 uM incubated for 4 hrs by LC-MS/MS analysis. Format: cell-based. The method, boiled down:
as §1

For assay [16] the target is unchanged. Nature of the assay: Inhibition of full-length C-terminal FLAG-tagged human PLAAT2 expressed in human U2OS cells assessed as reduction in absolute N-eicosapentaenoylethanolamine level at 10 uM incubated for 4 hrs by LC-MS/MS analysis. Format: cell-based. The method, boiled down: as §1
Assay [17] concerns the target Cannabinoid receptor 1 (Homo sapiens) (UniProt P21554). As to the kind of experiment: Displacement of [3H]CP55940 from human CB1 receptor expressed in CHOK1 cell membranes at 10 uM by liquid scintillation spectrometry analysis. Particulars: CHO-K1. The method, boiled down: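 [3H]CP55940 displacement at human CB1 or CB2 receptors, single test concentration 10 μM. Result expressed as % radioligand displacement ± SD (N = 2, n = 2).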
A general note: Displacement assays read how much labelled ligand stays bound in the presence of the test substance.

The source made the active and inactive calls. No cut-off for these calls is given here.

Chain of Cannabinoid receptor 1 (Homo sapiens) (P21554 whole entry): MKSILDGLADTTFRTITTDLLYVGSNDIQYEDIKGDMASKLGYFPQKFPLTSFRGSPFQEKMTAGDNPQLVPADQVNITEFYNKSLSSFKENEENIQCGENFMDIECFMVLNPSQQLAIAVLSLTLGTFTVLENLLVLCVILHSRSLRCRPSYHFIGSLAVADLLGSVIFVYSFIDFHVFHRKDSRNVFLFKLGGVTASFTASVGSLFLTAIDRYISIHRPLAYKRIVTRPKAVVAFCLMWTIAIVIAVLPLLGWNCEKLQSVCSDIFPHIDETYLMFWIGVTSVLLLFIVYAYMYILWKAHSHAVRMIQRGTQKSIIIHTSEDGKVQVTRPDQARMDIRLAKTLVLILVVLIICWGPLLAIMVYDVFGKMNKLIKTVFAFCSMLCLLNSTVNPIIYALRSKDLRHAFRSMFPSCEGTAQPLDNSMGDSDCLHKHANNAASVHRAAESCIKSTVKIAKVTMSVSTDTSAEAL
Chain of Diacylglycerol lipase-alpha (Mus musculus) (Q6WQJ1 whole entry): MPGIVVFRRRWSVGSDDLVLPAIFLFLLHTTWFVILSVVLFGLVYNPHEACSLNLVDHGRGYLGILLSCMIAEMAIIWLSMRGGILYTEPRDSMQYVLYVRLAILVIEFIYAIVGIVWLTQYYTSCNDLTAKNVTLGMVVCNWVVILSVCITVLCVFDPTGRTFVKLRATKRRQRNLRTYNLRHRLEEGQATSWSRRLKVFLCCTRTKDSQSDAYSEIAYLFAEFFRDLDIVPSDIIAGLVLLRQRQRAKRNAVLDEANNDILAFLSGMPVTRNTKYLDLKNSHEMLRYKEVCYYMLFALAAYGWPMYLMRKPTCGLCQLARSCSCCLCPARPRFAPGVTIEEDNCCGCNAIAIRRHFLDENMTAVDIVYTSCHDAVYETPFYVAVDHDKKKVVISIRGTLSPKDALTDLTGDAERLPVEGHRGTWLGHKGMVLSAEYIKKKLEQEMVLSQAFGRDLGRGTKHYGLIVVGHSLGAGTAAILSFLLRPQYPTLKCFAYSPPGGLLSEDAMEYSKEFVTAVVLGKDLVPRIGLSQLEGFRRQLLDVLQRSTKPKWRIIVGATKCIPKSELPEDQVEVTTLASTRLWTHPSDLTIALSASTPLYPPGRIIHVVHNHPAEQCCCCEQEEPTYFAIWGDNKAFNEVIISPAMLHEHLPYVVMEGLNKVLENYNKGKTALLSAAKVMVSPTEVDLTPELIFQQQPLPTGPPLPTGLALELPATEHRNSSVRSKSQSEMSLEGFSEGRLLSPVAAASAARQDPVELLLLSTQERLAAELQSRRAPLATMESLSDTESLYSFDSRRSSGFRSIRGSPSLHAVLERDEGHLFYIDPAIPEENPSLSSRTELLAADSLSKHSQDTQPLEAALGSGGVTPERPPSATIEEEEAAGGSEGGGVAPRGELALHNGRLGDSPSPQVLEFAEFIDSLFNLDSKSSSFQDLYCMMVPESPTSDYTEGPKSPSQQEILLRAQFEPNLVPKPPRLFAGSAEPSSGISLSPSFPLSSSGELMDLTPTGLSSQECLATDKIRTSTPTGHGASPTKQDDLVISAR
Chain of Diacylglycerol lipase-beta (Mus musculus) (Q91WC9 whole entry): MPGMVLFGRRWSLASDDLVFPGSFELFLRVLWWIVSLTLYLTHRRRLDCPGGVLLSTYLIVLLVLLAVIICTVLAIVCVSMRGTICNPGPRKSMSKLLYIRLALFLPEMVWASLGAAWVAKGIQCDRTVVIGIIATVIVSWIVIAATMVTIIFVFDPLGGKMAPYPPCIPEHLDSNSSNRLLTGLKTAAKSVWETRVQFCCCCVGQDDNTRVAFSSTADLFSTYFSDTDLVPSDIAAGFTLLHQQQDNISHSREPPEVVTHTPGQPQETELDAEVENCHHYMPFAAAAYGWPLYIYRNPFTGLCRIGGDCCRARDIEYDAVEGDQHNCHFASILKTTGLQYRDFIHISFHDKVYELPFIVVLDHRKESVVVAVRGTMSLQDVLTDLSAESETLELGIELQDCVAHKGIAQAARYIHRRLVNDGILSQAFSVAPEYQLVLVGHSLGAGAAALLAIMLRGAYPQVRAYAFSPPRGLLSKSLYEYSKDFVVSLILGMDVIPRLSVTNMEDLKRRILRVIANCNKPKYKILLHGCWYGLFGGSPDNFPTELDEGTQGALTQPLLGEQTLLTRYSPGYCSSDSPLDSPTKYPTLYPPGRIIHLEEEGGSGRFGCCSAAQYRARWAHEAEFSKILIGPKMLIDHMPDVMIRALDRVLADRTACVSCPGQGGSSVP
Chain of Cytosolic phospholipase A2 epsilon (Homo sapiens) (Q3MJ16 whole entry): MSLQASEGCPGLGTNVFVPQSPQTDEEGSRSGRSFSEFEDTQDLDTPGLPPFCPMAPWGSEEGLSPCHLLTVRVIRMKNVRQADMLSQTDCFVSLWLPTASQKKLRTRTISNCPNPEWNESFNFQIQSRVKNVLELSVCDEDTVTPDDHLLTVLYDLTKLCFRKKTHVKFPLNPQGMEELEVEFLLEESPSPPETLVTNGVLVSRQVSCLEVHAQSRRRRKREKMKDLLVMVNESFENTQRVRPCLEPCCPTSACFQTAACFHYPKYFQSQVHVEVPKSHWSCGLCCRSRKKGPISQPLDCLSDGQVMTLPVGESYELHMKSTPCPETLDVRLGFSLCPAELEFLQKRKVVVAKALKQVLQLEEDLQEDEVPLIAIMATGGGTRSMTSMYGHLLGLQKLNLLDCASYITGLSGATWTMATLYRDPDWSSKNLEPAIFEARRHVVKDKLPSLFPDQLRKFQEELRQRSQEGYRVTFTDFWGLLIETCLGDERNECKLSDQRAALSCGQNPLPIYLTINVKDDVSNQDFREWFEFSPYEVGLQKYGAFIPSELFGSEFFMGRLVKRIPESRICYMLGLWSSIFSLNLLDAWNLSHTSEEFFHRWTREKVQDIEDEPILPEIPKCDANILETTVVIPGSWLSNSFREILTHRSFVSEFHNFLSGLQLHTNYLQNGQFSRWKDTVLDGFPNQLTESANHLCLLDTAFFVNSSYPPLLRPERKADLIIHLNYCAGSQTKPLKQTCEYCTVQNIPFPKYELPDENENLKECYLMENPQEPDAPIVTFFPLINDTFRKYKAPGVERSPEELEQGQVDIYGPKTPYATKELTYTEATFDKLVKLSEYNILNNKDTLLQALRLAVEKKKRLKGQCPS
Chain of Cytosolic phospholipase A2 delta (Homo sapiens) (Q86XP0 whole entry): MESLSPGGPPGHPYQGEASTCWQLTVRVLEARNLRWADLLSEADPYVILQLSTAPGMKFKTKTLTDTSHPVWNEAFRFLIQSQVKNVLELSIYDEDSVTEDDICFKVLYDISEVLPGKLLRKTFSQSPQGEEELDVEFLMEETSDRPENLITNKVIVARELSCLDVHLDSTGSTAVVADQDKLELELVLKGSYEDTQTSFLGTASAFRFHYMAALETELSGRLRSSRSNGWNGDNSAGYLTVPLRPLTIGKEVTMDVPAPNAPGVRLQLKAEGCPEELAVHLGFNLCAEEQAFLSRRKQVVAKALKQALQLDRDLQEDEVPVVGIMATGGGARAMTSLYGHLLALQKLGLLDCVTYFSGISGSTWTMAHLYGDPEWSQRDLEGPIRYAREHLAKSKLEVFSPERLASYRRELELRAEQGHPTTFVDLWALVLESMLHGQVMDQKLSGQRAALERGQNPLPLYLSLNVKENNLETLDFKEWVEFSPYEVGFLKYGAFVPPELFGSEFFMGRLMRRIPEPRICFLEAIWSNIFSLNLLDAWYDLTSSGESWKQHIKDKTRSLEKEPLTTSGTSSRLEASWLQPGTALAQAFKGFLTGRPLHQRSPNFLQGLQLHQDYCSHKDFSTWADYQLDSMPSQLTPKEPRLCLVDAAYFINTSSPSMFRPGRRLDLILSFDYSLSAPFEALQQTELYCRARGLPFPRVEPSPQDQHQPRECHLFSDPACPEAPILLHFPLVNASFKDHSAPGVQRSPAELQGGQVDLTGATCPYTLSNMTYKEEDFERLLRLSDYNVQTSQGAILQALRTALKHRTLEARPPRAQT

With `O=C(CCCc1ccccc1)C(=O)NCCc1ccc(Oc2ccccc2)cc1`, the inhibition entry in assay [1], in assay [7], in assay [14], in [15] and in assay [16] was “Active” in each case. The inhibition result (in assay [2]; in assay [3]; in the assay on U2OS [4]; in assay [5]; in assay [8]; with U2OS [10]) was “inactive” in each case. In addition, the inhibition entry in the assay on U2OS [11] and in the assay on U2OS [12] was “inactive” throughout. The Activity amounted to 97% in [6], 83% in [9], 95% in [13] and 49% in assay [17].
